Screening results: PubChem BioAssay, several laboratories
UBC9 SUMO inh: blocks human SUMOylation mediated by UBC9. P63279. HTRF SUMOylation assay, SAE1/SAE2 + UBC9, in vitro. inhibition, % at 35 µM. 290,000 compounds, 0.36% hits; in the data active = inhibition above about 50%, passing the limit was not always enough
RBBP9 inh: inhibitors of human serine hydrolase RBBP9; inhibition, % at 7.94 µM; AID 1515; recombinant RBBP9, FP-Rh probe fluorescence polarization; O75884; 220,000 compounds, 0.2% hits;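 active = inhibition above the campaign mean of all tested compounds plus 3 SD, cut at about 14% in these data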
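Material: RBBP9 protein. Amount: RBBP9 at 2.5 µM in dispensed solution, before mixing. Schedule: 30 min then 45 min, 25 °C. Medium: Tris buffer pH 8.0, NaCl, Pluronic. Measured by: fluorescence polarization. Measure: percent inhibition from mP, scaled between DMSO and no-protein wells. Replication: one well per compound.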
UBC13 polyUb: inhibitors of human UBC13 polyubiquitin chain formation | P61088 | TR-FRET | inhibition, % at 20 µM | 330,000 compounds, 0.47% hits | AID 485273; in the data active = inhibition above about 45%, passing the limit was not always enough
PREPL inh: inhibits the human prolyl oligopeptidase-like enzyme; Q4J6C6; recombinant PREPL, fluorescence polarization activity-based probe; inhibition, % at 5.96 µM; 320,000 compounds, 0.68% hits; AID 2751; in the data active = inhibition above about 43%
Rin1 Abl inh: human Rin1-Abl interaction inhibition; TR-FRET Rin1/Abl binding, biochemical; P00519+Q13671; inhibition, % at 7.35 µM; 360,000 compounds, 0.4% hits; in the data active = inhibition above about 5%, passing the limit was not always enough
ALR inh: blocks human ALR sulfhydryl oxidase activity. P55789. inhibition, % (test concentration not listed). AID 485317. 290,000 compounds, 3.8% hits. purified ALR, DTT oxidation, H2O2 HRP-luminol luminescence;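 active = mean replicate inhibition above about 79%, with every replicate also reaching it, limit read from the data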
Hits are given with their value; 0 = inactive; - = no result given. Most compounds without a hit are left out; they make up all but 4.3% or so of the library.

SMILES	UBC9 SUMO inh	RBBP9 inh	UBC13 polyUb	PREPL inh	Rin1 Abl inh	ALR inh
Cc1cc(-c2nsc(=O)o2)c(S(C)(=O)=O)s1	0	0	0	0	0	99
COc1ccc(-c2csc(NC(=O)c3c(C)noc3C)n2)cc1F	-	-	0	-	0	-
Cc1ccccc1C(=O)Nc1ccccc1NC(=O)c1ccccc1Br	0	-	0	0	0	0
COC1=C(NCc2ccc3c(c2)OCO3)C(=O)C(OC)=C(NCc2ccc3c(c2)OCO3)C1=O	-	-	-	-	0	-
COc1ccc(C)cc1NC(=O)CCN1CCN(c2ccccc2)CC1	0	-	0	0	0	95
CCC(C)NC(=O)CS(=O)Cc1nc(-c2cccc(OC)c2)oc1C (centres undefined)	0	0	0	0	0	99
CC(=CC(=O)c1ccccc1)c1ccccc1	-	-	-	-	0	-
COc1ccc(OCC(=O)NNC(=O)C(=O)Nc2ccccc2)cc1	-	-	0	0	0	0
CC1CCN(CCCn2c(=S)[nH]c3c(sc4ccccc43)c2=O)CC1	0	0	0	0	0	0
Cc1ccc(-c2nn(-c3ccccc3)cc2NC(=O)CCl)cc1	0	0	0	0	0	0
Cc1ccc2[nH]c(C(=O)O)c(NC(=O)CN3CCN(c4cccc(C)c4C)CC3)c2c1	0	0	0	0	0	94
O=C(CCc1ccccc1)NNC(=S)NC(=O)c1ccccc1	0	0	0	0	0	98
CCCNC(=O)C1(C)CCCN(Cc2ccccc2F)C1 (centres undefined)	-	-	-	-	0	-
Nc1ccc(CCc2nc3ccccc3o2)cc1	0	0	0	0	0	91
C=CCSC1=N/C(=C\c2cc(OCC)c(OC(C)=O)c([N+](=O)[O-])c2)C(=O)S1	0	0	0	0	0	98.2
COc1ccc(CN(C)Cc2c(O)ccc3cc(Br)ccc23)cc1OC	0	-	0	0	0	0
NS(=O)(=O)c1ccc(NCc2c(F)cccc2Cl)cc1	0	0	-	-	0	-
COc1cc(-c2cc(=O)c3c(O)c(OC)c(OC)c(O)c3o2)ccc1O	0	0	0	0	0	99
COc1ccc(C(Nc2ccccn2)c2oc(CO)cc(=O)c2O)cc1 (centres undefined)	0	0	0	0	7.4	98
Cc1ccc(OCc2cc(C(=O)NC(C)Cc3cccc(C)n3)no2)cn1 (centres undefined)	0	-	0	0	0	0
COc1cc2c(CCNC(C)=O)c[nH]c2cc1O	-	-	0	0	0	80
COc1cc(/C=C2\SC(=Nc3ccc(O)cc3)NC2=O)cc(OC)c1OC	0	0	0	0	-	0
CC(C)c1ccc(/C=C2\SC(=O)N(CC(=O)NCCCn3ccnc3)C2=O)cc1	0	-	0	0	0	99
COC(=O)Nc1ccc(S(=O)(=O)Nc2ccc(O)cc2)cc1	0	0	0	0	0	89
CC(=O)Nc1cc(-c2cccc(C(=O)NCCN(C)C)c2)cn2c(-c3ccc(C(C)=O)cc3)cnc12	-	-	-	-	0	-
SMILES	UBC9 SUMO inh	RBBP9 inh	UBC13 polyUb	PREPL inh	Rin1 Abl inh	ALR inh
CCCNC(=O)C1(C)CCN(C(=O)c2ccccc2OC)C1 (centres undefined)	-	-	-	-	0	-
C=CCn1c(SCC(C)=O)nc2scc(-c3ccc(C)o3)c2c1=O	0	-	0	0	0	96
O=C(Nc1ccc(Nc2ccccc2)cc1)C(Cl)(Cl)Cl	0	0	0	0	0	95
O=C(CN1CCN(Cc2ccccc2Cl)C1=O)NCc1ccccn1	0	0	0	0	0	-
CN(C)c1ccc(CNc2ccccn2)cc1	0	-	0	0	0	98.1
COc1ccc(OCC(=O)Nc2ccc3c(c2)nc2n3CCSC2)cc1	0	0	0	0	0	0
Cc1ccc(S(=O)(=O)N2[C@@H](c3ccc(C(C)(C)C)cc3)C(C(=O)O)=CC[C@H]2c2ccc(Cl)cc2)cc1	-	-	0	0	0	-
Cc1ccc(Nc2nc(N3CCOCC3)c3ccccc3n2)cc1	0	0	0	0	0	0
O=C(Nc1ccc(Nc2ccccc2)cc1)c1ccccc1	-	-	0	0	-	90
CC(Sc1nc2ccccc2s1)C(=O)c1c(N)n(C)c(=O)n(C)c1=O (centres undefined)	0	0	0	0	0	99
CC1(C)Cc2nc3oc4c(=S)nc[nH]c4c3cc2CO1	0	0	0	0	0	96.3
CN1CCCN(Cc2nc(-c3cccc(C(F)(F)F)c3)no2)CC1	0	0	0	0	0	0
O=C(Cn1cccn1)N1CCCC(Nc2ccc(F)c(F)c2)C1 (centres undefined)	0	-	0	0	0	88.6
COCCNC(=S)Nc1ccc2nc(N3CCOCC3)cc(C)c2c1	0	-	0	0	0	85
Cc1nc(SCc2ccc(Cl)c(Cl)c2)ncc1C(=O)O	0	0	0	0	0	97
O=C(NC1CCCC1)C(c1ccc(Cl)cc1)N1CCc2ccccc21 (centres undefined)	0	0	0	0	0	0
O=C(CSC1=NCCS1)Nc1ccc2ccccc2c1	0	0	0	0	0	99
Cc1ccc(N(CC(=O)NCc2ccc3c(c2)OCO3)S(=O)(=O)c2c(C)noc2C)cc1	0	0	0	0	0	97
CCn1c2ccccc2c2nc3cc(OC)c(OC)cc3nc21	0	0	0	0	0	0
COc1ccc(S(=O)(=O)N2CCN(CCc3ccccc3)CC2)cc1	0	-	0	0	0	0
COc1cc(/C=C(\C#N)C(=O)c2c(C)[nH]c3ccccc23)cc(OC)c1OC	0	0	0	0	0	96
Cc1ccc(C)c(S(=O)(=O)N2CCN(CC(=O)NC(C)c3ccccc3)CC2)c1 (centres undefined)	-	-	0	0	0	0
COc1cc(OC)cc(C(=O)c2c(C)c(C#N)c3ccccn23)c1	0	-	0	-	0	-
COc1ccc(NC(=O)CN2CCN(CC(=O)Nc3ccc(OC)c(OC)c3)CC2)cc1	0	0	0	0	0	0
O=C(Nc1ccccc1)n1ccc(-c2ccc(-n3ccnc3)cc2)n1	0	0	0	0	-	0
SMILES	UBC9 SUMO inh	RBBP9 inh	UBC13 polyUb	PREPL inh	Rin1 Abl inh	ALR inh
COc1ccc(Nc2nc(N)c([N+](=O)[O-])c(N3CCCC3)n2)cc1	0	-	0	0	0	0
O=C(CCN1C(=O)c2cccc3cccc(c23)C1=O)NC1CCS(=O)(=O)C1 (centres undefined)	0	0	0	0	0	0
O=C(NC1CCCC1)c1cc2nc(-c3ccco3)cc(C(F)(F)F)n2n1	0	-	0	0	0	88.5
O=C(CN1CCN(Cc2ccccc2)CC1)NNC(=O)c1ccccc1	-	-	0	0	0	-
CN1CCN(C(=O)CCn2c(=S)[nH]c3ccccc3c2=O)CC1	-	-	-	-	0	-
COc1ccc(N(CC(=O)Nc2ccccc2C(F)(F)F)C2=NC3CS(=O)(=O)CC3S2)cc1 (centres undefined)	0	-	0	0	0	97
